The values that follow come from ChEMBL document CHEMBL1150273, “Aza-peptidyl Michael acceptors. A new class of potent and selective inhibitors of asparaginyl endopeptidases (legumains) from evolutionarily diverse pathogens” (J Med Chem, 2008).

Data set [1] addresses Lys-gingipain HG66 (Porphyromonas gingivalis) (UniProt P72197). Kind of data set: Inhibition of Porphyromonas gingivalis gingipain K assessed as ratio of pseudo-first-order inhibition rate constant to inhibitor concentration. In outline:
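Gingipain K diluted to 4.61 nM in 0.2 M Tris-HCl, 0.1 M NaCl, 5 mM CaCl2, 2 mM DTT, pH 8.0 and incubated with inhibitor (DMSO) at room temperature; aliquots taken at intervals into buffer with Suc-Ala-Phe-Lys-AMC; fluorescence at 465 nm; pseudo-first-order kinetics.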

The target of a further data set is Caspase-8 (Homo sapiens) (UniProt Q14790). Kind of data set: Inhibition of caspase 8 assessed as ratio of pseudo-first-order inhibition rate constant to inhibitor concentration. The procedure, abridged:
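Caspase-8 at 50 nM final, assayed in the same Pipes/NaCl/CHAPS/sucrose/DTT buffer, pH 7.2, 37 °C with Ac-Asp-Glu-Val-Asp-AMC by the progress curve method; inhibitor stocks 5 × 10^-3 to 2.42 × 10^-6 M in DMSO; rates corrected for substrate using KM 6.79 µM.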

Data set [2] in a line: Inhibition of Trichomonas vaginalis G3 AE1 expressed in Pichia pastoris after 20 mins. The procedure, abridged: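 Recombinant AE zymogens expressed in Pichia pastoris; SmAE and TvAE1 autoactivated in 0.5 M sodium acetate, 4 mM DTT, pH 4.5, 37 °C, 3 h to overnight; IrAE used without activation. Buffer 0.1 M citrate phosphate, 4 mM DTT, pH 6.8 (SmAE, TvAE1) or pH 5.5 (IrAE). Inhibitor 2.0–0.0002 µM final, 20 min preincubation at room temperature; 10 µM final Cbz-Ala-Ala-Asn-AMC, 20 min; IC50 from RFU/min vs concentration.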

Data set [3] addresses Cathepsin B (Homo sapiens) (UniProt P07858). The experiment in a line: Inhibition of cathepsin B assessed as ratio of pseudo-first-order inhibition rate constant to inhibitor concentration.
A short description of data set [4]: Stability assessed as half life in citrate phosphate buffer at pH 5.8 in presence of dithiothreitol. The format is physicochemical. Conditions: citrate phosphate buffer with dithiothreitol.
Data set [5] is described as follows: Stability assessed as half life in citrate phosphate buffer at pH 6.8 in presence of dithiothreitol. The data set is classed as physicochemical. Conditions: citrate phosphate buffer with dithiothreitol.
For another data set, the target named is T1, Caspase-6 (Homo sapiens) (UniProt P55212).
T1 sequence (whole entry): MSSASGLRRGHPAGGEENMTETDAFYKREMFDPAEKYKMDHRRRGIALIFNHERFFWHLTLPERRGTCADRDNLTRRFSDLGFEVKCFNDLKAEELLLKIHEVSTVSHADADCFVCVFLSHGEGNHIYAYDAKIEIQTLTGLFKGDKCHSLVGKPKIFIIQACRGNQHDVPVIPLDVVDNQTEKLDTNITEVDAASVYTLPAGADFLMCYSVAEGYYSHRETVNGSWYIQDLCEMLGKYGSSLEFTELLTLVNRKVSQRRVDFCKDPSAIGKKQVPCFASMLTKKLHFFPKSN
The experiment in a line: Inhibition of caspase 6 assessed as ratio of pseudo-first-order inhibition rate constant to inhibitor concentration. In outline:
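Caspase-6 at 5 nM final, assayed in the same Pipes/NaCl/CHAPS/sucrose/DTT buffer, pH 7.2, 37 °C with Ac-Asp-Glu-Val-Asp-AMC by the progress curve method; inhibitor stocks 5 × 10^-3 to 2.42 × 10^-6 M in DMSO; rates corrected for substrate using KM 236.35 µM.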

The test system of a further data set is Schistosoma mansoni. Kind of data set: Inhibition of Schistosoma mansoni AE assessed as ratio of pseudo-first-order inhibition rate constant to inhibitor concentration. In outline:
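Autoactivated recombinant SmAE added to six inhibitor concentrations (0–1 µM final) in 0.1 M citrate phosphate, 2 mM DTT, pH 6.8 with 20 µM Cbz-Ala-Ala-Asn-AMC; progress followed every 2 s for 30 min at 25 °C (ex 355, em 460 nm); kobs/[I] by nonlinear regression, corrected for substrate by factor 1.33.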

Calls of active or inactive are those of the source.

Consider `C[C@H](NC(=O)OCc1ccccc1)C(=O)N[C@@H](C)C(=O)NN(CC(N)=O)C(=O)/C=C/C(=O)N(C)Cc1ccccc1`, for which, in data set [1], the Ratio is 1 M⁻¹ s⁻¹. Moreover, the outcome (on Caspase-8 (Homo sapiens); in data set [3]; at Caspase-6 (Homo sapiens)) was inactive. For the same molecule, the IC50 – broadly, the concentration needed to halve the response being measured – in data set [2] is 0.55 nM. Besides, the half-life (in general, the time needed for the level to fall by half in the phase considered) is 376 min in data set [4] and 20 min in data set [5].

On to `CCOC(=O)/C=C/C(=O)N(CC(N)=O)NC(=O)[C@H](C)NC(=O)[C@H](C)NC(=O)OCc1ccccc1`, for which the results for the Ratio in data set [1] and in data set [3] were 6 M⁻¹ s⁻¹ and below 1 M⁻¹ s⁻¹, respectively. Further, the result at Caspase-8 (Homo sapiens) and on Caspase-6 (Homo sapiens) was inactive. The molecule further registered an IC50 in data set [2] of 4.5 nM. Moreover, the half-life in data set [4] is 19 min; in data set [5] it was 3.7 min.

As to `C[C@H](NC(=O)OCc1ccccc1)C(=O)N[C@@H](C)C(=O)NN(CC(N)=O)C(=O)/C=C/C(=O)N(C)Cc1cccc2ccccc12`, the Ratio in data set [1] came out at 6 M⁻¹ s⁻¹; in the data set on Schistosoma mansoni, 16900 M⁻¹ s⁻¹. Moreover, the outcome (on Caspase-8 (Homo sapiens); in data set [3]; at Caspase-6 (Homo sapiens)) was inactive. Further, the IC50 in data set [2] is below 1 nM.

On to `C[C@H](NC(=O)OCc1ccccc1)C(=O)N[C@@H](C)C(=O)NN(CC(N)=O)C(=O)/C=C/C(=O)N(Cc1ccccc1)Cc1ccccc1`, for which the Ratio is 2 M⁻¹ s⁻¹ in data set [1] and 5800 M⁻¹ s⁻¹ with Schistosoma mansoni. The result (at Caspase-8 (Homo sapiens); in data set [3]; at Caspase-6 (Homo sapiens)) was inactive. Besides, the IC50 in data set [2] amounted to 10 nM. The half-life in data set [5] turned out to be 17 min.
